Calls of active or inactive are those of the source. The rule behind the calls is not given here.

Consider two compounds from ChEMBL document CHEMBL5712087, “Targeting bromodomain-containing protein 4 (BRD4) inhibits MYC expression in colorectal cancer cells” (Neoplasia, 2019).

Test [1] has as its target T1, Protein cereblon/Bromodomain-containing protein 4 (Homo sapiens) (UniProt O60885+Q96SW2). The experiment in a line: PROTAC activity at BRD4/Cereblon in human COLO 320 cells assessed as decrease in MYC protein expression at 5 to 10 uM for 24 hrs by Western blot analysis. The class given is cell-based. The settings on record: dose 5-10 µM. The method, boiled down: (§1)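 Eight CRC lines exposed 24 h to PROTAC at 5 or 10 µM (stocks 2 mM in DMSO, diluted in PBS or medium). Lysis in RIPA with protease/phosphatase inhibitors and 2.5 mmol/l DTT; 15 µg protein on 10% SDS-PAGE, semi-dry transfer to nitrocellulose. Anti-BRD4 or anti-MYC at 1:1,000 overnight at 4 °C; GAPDH or β-actin loading control; chemiluminescence.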
(In western blotting, separated proteins are transferred to a membrane and probed.)

Another test concerns DLD-1. The test can be described thus: Inhibition of colony formation in human DLD-1 cells at 5 to 10 uM by crystal violet staining analysis. The class given is functional, cell-based. The settings on record: dose 5-10 µM. The method, boiled down:
(§2)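 Cells (1-2x10^3) were plated in six-well plates and, after 48 h, exposed to the PROTAC at the stated concentrations for 3–5 days. Plates were then methanol-fixed and stained with crystal violet. Culture was at 37 °C, 5% CO2, with 10% FCS. Media were RPMI 1640 (Caco2, COLO320, DLD1, LS174t), McCoy's (HCT116, HT29) or DMEM/HamsF12 (SW480). Experiments were done ≥3 times.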

The test system of a further test is Caco-2. The experiment in a line: Inhibition of colony formation in human Caco-2 cells at 5 to 10 uM by crystal violet staining analysis. The class given is functional, cell-based. The settings on record: dose 5-10 µM. The method, boiled down:
as §2

Test [2] addresses T1, Protein cereblon/Bromodomain-containing protein 4 (Homo sapiens). The test can be described thus: PROTAC activity at BRD4/Cereblon in human LS174T cells assessed as BRD4 protein expression at 500 nM for 2 hrs and measured 22 hrs after washout by Western blot analysis. The class given is cell-based. In a few lines:
(§3)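 LS174t cells exposed 2 h to PROTAC; for washout, medium replaced and cells collected 22 h later. BRD4 by immunoblot (15 µg lysate, 10% SDS-PAGE, anti-BRD4 1:1,000 overnight at 4 °C, GAPDH/β-actin control).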

For another test, the system named is COLO 320. The test can be described thus: Inhibition of colony formation in human COLO 320 cells at 5 to 10 uM by crystal violet staining analysis. It is filed as functional, cell-based. The settings on record: dose 5-10 µM. The method, boiled down:
as §2

Test [3] addresses T1, Protein cereblon/Bromodomain-containing protein 4 (Homo sapiens). The experiment in a line: PROTAC activity at BRD4/Cereblon in human HCT116 p53+/+ cells assessed as decrease in MYC protein expression at 5 to 10 uM for 24 hrs by Western blot analysis. The class given is cell-based. The settings on record: HCT-116, dose 5-10 µM. In a few lines:
as §1

A further test concerns SW480. The experiment in a line: Inhibition of colony formation in human SW480 cells at 5 to 10 uM by crystal violet staining analysis. The class given is functional, cell-based. The settings on record: dose 5-10 µM. The method, boiled down:
as §2

Another test has as its system HT-29. The experiment in a line: Inhibition of colony formation in human HT-29 cells at 5 to 10 uM by crystal violet staining analysis. The class given is functional, cell-based. The settings on record: dose 5-10 µM. In a few lines: as §2
The target in test [4] is T1, Protein cereblon/Bromodomain-containing protein 4 (Homo sapiens). The test can be described thus: PROTAC activity at BRD4/Cereblon in human LS174T-dbet1 resistant cells assessed as MYC mRNA level at 500 to 1000 nM for 24 hrs by RT-qPCR analysis. The class given is cell-based. The settings on record: dose 500-1000 nM. In a few lines:
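Total RNA from 10^6 cells after 24 h treatment, Trizol-extracted and integrity-checked. 0.7 µg reverse transcribed, then SYBR-type qPCR: 95 °C 5 min, 40 cycles of 95 °C 15 s/60 °C 60 s. Melting curves checked. MYC or BRD4 normalised to PPIA and ACTB by ΔΔCq. At least three experiments; means ± SD.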

Test [5] has the same target. The experiment in a line: PROTAC activity at BRD4/Cereblon in human LS174T cells assessed as BRD4 protein degradation at 500 nM for 2 hrs by Western blot analysis. It is filed as cell-based. The method, boiled down: as §3
Test [6] concerns HCT-116. The experiment in a line: Inhibition of colony formation in human HCT-116 p53-/- cells at 5 to 10 uM by crystal violet staining analysis. It is filed as functional, cell-based. The settings on record: dose 5-10 µM. The method, boiled down: as §2
Test [7] concerns LS174T. The experiment in a line: Inhibition of colony formation in human LS174T cells at 5 to 10 uM by crystal violet staining analysis. The class given is functional, cell-based. The settings on record: dose 5-10 µM. The method, boiled down:
as §2

Test [8] has as its system HCT-116. The test can be described thus: Inhibition of colony formation in human HCT-116 p53+/+ cells at 5 to 10 uM by crystal violet staining analysis. The class given is functional, cell-based. The settings on record: dose 5-10 µM. In a few lines:
as §2

Test [9] concerns the target T1, Protein cereblon/Bromodomain-containing protein 4 (Homo sapiens). The test can be described thus: PROTAC activity at BRD4/Cereblon in human LS174T cells assessed as BRD4 protein degradation at 100 to 1000 nM for 24 hrs by Western blot analysis. The class given is cell-based. The settings on record: dose 100-1000 nM. In a few lines:
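Cells treated 24 h across 1 nM–10 µM range (fibroblasts at 500/1000 nM). Immunoblot: RIPA lysate with 2.5 mmol/l DTT, 15 µg per lane on 10% SDS-PAGE, nitrocellulose, 5% milk block 1 h. BRD4 or MYC primary 1:1,000 overnight at 4 °C, HRP secondary 1:10,000 for 60 min; GAPDH/β-actin loading control; ECL detection.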

The subject of test [10] is LS174T. The test can be described thus: Inhibition of colony formation in human LS174T cells for 3 days by crystal violet staining analysis. It is filed as functional, cell-based. The settings on record: time 3.0 day. In a few lines: as §2
Test [11] addresses T1, Protein cereblon/Bromodomain-containing protein 4 (Homo sapiens). The test can be described thus: PROTAC activity at BRD4/Cereblon in human Caco-2 cells assessed as decrease in MYC protein expression at 5 to 10 uM for 24 hrs by Western blot analysis. The settings on record: dose 5-10 µM. It is filed as cell-based. The method, boiled down: as §1
For test [12] the target is unchanged. The experiment in a line: PROTAC activity at BRD4/Cereblon in human LS174T-dbet1 resistant cells assessed as BRD4 protein degradation at 500 to 1000 nM for 24 hrs by Western blot analysis. It is filed as cell-based. The settings on record: dose 500-1000 nM.
Test [13] concerns the target T2, von Hippel-Lindau disease tumor suppressor/Bromodomain-containing protein 4 (Homo sapiens) (UniProt O60885+P40337). The experiment in a line: PROTAC activity at BRD4/VHL E3 ligase in human LS174T cells assessed as decrease in MYC mRNA level at 100 to 1000 nM for 24 hrs by RT-qPCR analysis. It is filed as cell-based. The settings on record: dose 100-1000 nM. In a few lines: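 LS174t cells were treated for 24 h, then total RNA was Trizol-extracted from 10^6 cells and integrity-checked. 0.7 µg RNA was reverse transcribed and SYBR-type qPCR run for 40 cycles (95 °C 15 s, 60 °C 60 s), with melt-curve control. MYC or BRD4 mRNA was normalised to PPIA and ACTB by the ΔΔCq method. Experiments were run at least three times; mean ± SD.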
On the technique in general: In qPCR the cycle at which signal appears reflects the starting amount.

In test [14] the target is T2, von Hippel-Lindau disease tumor suppressor/Bromodomain-containing protein 4 (Homo sapiens). The experiment in a line: PROTAC activity at BRD4/VHL E3 ligase in human HT-29 cells assessed as decrease in BRD4 protein degradation at 5 to 10 uM for 24 hrs by Western blot analysis. It is filed as cell-based. The settings on record: dose 5-10 µM. The method, boiled down: as §1

Test [15] shares this target. The test can be described thus: PROTAC activity at BRD4/VHL E3 ligase in human LS174T cells assessed as BRD4 protein degradation at 100 to 1000 nM for 24 hrs by Western blot analysis. It is filed as cell-based. The settings on record: dose 100-1000 nM. In a few lines:
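LS174t cells (RPMI 1640, 10% FCS) were exposed to 1 nM–10 µM for 24 h. Lysates in RIPA with inhibitors and 2.5 mmol/l DTT; 15 µg protein was run on 10% SDS-PAGE and transferred to nitrocellulose. BRD4 or MYC primary antibodies were used at 1:1,000 overnight at 4 °C, HRP secondary 1:10,000, and GAPDH/β-actin as loading control. Detection was by chemiluminescence.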

T2 sequence (P40337 whole entry, looked up, other chains not shown): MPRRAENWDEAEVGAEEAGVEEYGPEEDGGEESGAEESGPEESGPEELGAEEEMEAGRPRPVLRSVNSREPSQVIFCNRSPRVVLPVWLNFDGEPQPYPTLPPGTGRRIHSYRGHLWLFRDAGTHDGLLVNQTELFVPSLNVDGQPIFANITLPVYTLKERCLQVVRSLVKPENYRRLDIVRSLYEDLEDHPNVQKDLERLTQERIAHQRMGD
T1 sequence (Q96SW2 whole entry, looked up, other chains not shown): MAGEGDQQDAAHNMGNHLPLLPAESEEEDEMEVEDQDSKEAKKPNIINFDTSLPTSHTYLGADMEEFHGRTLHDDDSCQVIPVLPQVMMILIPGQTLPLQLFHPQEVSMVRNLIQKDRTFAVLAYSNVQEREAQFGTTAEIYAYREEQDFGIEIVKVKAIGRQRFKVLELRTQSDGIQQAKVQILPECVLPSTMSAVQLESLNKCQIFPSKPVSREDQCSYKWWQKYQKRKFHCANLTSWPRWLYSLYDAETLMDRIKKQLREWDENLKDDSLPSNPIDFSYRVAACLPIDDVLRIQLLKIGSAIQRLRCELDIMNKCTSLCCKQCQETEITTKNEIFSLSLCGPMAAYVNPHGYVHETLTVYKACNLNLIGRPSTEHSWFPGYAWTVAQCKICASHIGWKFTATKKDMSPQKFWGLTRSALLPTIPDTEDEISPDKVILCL

With `Cc1sc2c(c1C)C(c1ccc(Cl)cc1)=N[C@@H](CC(=O)NCCCCNC(=O)COc1cccc3c1C(=O)N(C1CCC(=O)NC1=O)C3=O)c1nnc(C)n1-2` (some centres undefined), the result in test [1], in test [3], in test [5] and in [11] was Active. For the same compound, the inhibition entry in the test with DLD-1, in the test with Caco-2, in the test on COLO 320, with SW480, in the test on HT-29 and in the test on HCT-116 [6] was “Active” in each case. Moreover, the inhibition result with LS174T [7] and in the test on HCT-116 [8] was “Active” in each case. The outcome in [2], in test [4] and in test [12] was inactive. Further, the Activity result in test [9] is “Dose-Dependent Effect”. Moreover, in the test on LS174T [10], the inhibition entry is “Dose-Dependent Effect”.
As to `Cc1ncsc1-c1ccc(CNC(=O)[C@@H]2C[C@@H](O)CN2C(=O)[C@@H](NC(=O)COCCOCCOCCNC(=O)C[C@@H]2N=C(c3ccc(Cl)cc3)c3c(sc(C)c3C)-n3c(C)nnc32)C(C)(C)C)cc1`, the inhibition entry with DLD-1, in the test with Caco-2, in the test with COLO 320, in the test on SW480, with HT-29 and with HCT-116 [6] was “Active” throughout. Besides, the inhibition result in the test with LS174T [7] and in the test with HCT-116 [8] was “Active” each time. Also, the outcome in test [13] and in test [14] was Active. In the test with LS174T [10], the inhibition entry is “Dose-Dependent Effect”. Also, the Activity entry in test [15] is “Dose-Dependent Effect”.
